The values that follow come from ChEMBL document CHEMBL4616588, “High content phenotypic screening identifies serotonin receptor modulators with selective activity upon breast cancer cell cycle and cytokine signaling pathways” (Bioorg Med Chem, 2020).

pEC50: −log10 of the molar value. Activity calls are given as the source filed them. No cut-off for these calls is given here.

Test [1] concerns T47D. Kind of test: Induction of morphological changes in human T47D cells at 10 uM incubated for 48 hrs by Hoechst 33342, SYTO14, Phalloidin-594, Wheat germ agglutinin-594, Concavalin-488, MitoTracker DeepRed staining based wide field fluorescent microscopic method. It is filed as functional, cell-based. Put shortly: (§1)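 Parental HCC1954 or T47D cells were seeded at 3000 cells/well in 96-well or 1500 cells/well in 384-well optical imaging plates and grown 24 h. Compounds were given for 48 h at up to 10 μM, with 0.1% DMSO and 0.3 μM staurosporine controls. Cells were fixed in 4% paraformaldehyde for 30 min at RT, then Cell Painting stained for 30 min in the dark […]. Imaging used wide-field fluorescence, and nuclei were segmented from the Hoechst channel and counted.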

Test [2] deals with T47D. As to the kind of experiment: Antiproliferative activity against human T47D cells assessed reduction in cell number at 10 uM incubated for 72 hrs by Alamar blue assay. It is filed as functional, cell-based. Put shortly:
(§2)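 Parental cells in DMEM with 10% FBS and 2 mM L-glutamine at 37 °C, 5% CO2. Seeded in 96-well plates at a line-optimized density (HCC1954 and T47D, 3000 cells/well) and grown 24 h before treatment. Compounds were incubated 72 h, with 0.1% DMSO (v/v) controls. Alamar Blue was added at 10% v/v for 3 h. Fluorescence was read at ex 540/em 590 nm and normalized to plate DMSO wells.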
(Resazurin is reduced to fluorescent resorufin, in cell work by metabolically active cells.)

Test [3] has as its system HCC1954. Kind of test: Induction of morphological changes in human HCC1954 cells at 10 uM incubated for 48 hrs by Hoechst 33342, SYTO14, Phalloidin-594, Wheat germ agglutinin-594, Concavalin-488, MitoTracker DeepRed staining based wide field fluorescent microscopic method. The format is functional, cell-based. Put shortly: as §1
The subject of test [4] is HCC1954. Kind of test: Antiproliferative activity against human HCC1954 cells assessed as reduction in cell number at 10 uM incubated for 72 hrs Alamar blue assay. The format is functional, cell-based. The essentials:
as §2

Test [5] has as its system T47D. Kind of test: Induction of morphological changes in human T47D cells assessed as number of nuclei incubated for 48 hrs by Hoechst 33342, SYTO14, Phalloidin-594, Wheat germ agglutinin-594, Concavalin-488, MitoTracker DeepRed staining based wide field fluorescent microscopic method. It is filed as functional, cell-based. The essentials:
as §1

For test [6], the system named is T47D. As to the kind of experiment: Antiproliferative activity against human T47D cells assessed as cell viability incubated for 72 hrs Alamar blue assay. It is filed as functional, cell-based. The essentials: as §2
For test [7], the system named is HCC1954. As to the kind of experiment: Induction of morphological changes in human HCC1954 cells assessed as number of nuclei incubated for 48 hrs by Hoechst 33342, SYTO14, Phalloidin-594, Wheat germ agglutinin-594, Concavalin-488, MitoTracker DeepRed staining based wide field fluorescent microscopic method. The format is functional, cell-based. The settings on record: HCC1954, 48 h. The essentials: as §1

Test [8] deals with HCC1954. Kind of test: Antiproliferative activity against human HCC1954 cells assessed as cell viability incubated for 72 hrs Alamar blue assay. It is filed as functional, cell-based. The settings on record: HCC1954, 72 h. The essentials:
as §2

Test [9] relates to T47D. Kind of test: Antiproliferative activity against human T47D cells assessed reduction in cell number at 1 uM incubated for 72 hrs by Alamar blue assay. The format is functional, cell-based. Put shortly:
as §2

In test [10] the test system is HCC1954. Kind of test: Antiproliferative activity against human HCC1954 cells assessed as reduction in cell number at 1 uM incubated for 72 hrs Alamar blue assay. The format is functional, cell-based. Put shortly: as §2
The test system of test [11] is T47D. As to the kind of experiment: Induction of cell cycle arrest in human T47D cells assessed as downregulation in CCND1 RNA incubated for 24 hrs. It is filed as functional, cell-based. Put shortly:
(§3)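 T47D cells were seeded in 6-well plates for 24 h, then drug-treated for 24 h. RNA was extracted with on-column DNase digestion and checked by A260/A280, and concentrations were normalized. 100 ng RNA was run on the nCounter PanCancer Pathways Panel. Data were normalized per NanoString protocol, and the advanced analysis module calculated differential ratios against DMSO.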

In test [12] the test system is T47D. Kind of test: Induction of cell cycle arrest in human T47D cells assessed as downregulation in CCNE2 RNA incubated for 24 hrs. It is filed as functional, cell-based. Put shortly: as §3
In test [13] the test system is T47D. Kind of test: Induction of cell cycle arrest in human T47D cells assessed as downregulation in CCNA2 RNA incubated for 24 hrs. It is filed as functional, cell-based. Put shortly:
as §3

Test [14] deals with T47D. Kind of test: Effect on cell cycle pathway in human T47D cells assessed as fold enrichment in cell cycle genes incubated for 24 hrs relative to control. It is filed as functional. Put shortly:
as §3

For test [15], the system named is T47D. As to the kind of experiment: Effect on cell cycle pathway in human T47D cells assessed as fold enrichment in mitotic genes incubated for 24 hrs relative to control. The format is functional. The essentials:
as §3

Test [16] concerns T47D. As to the kind of experiment: Effect on cell cycle pathway in human T47D cells assessed as fold enrichment in G1/S transition genes incubated for 24 hrs relative to control. It is filed as functional. Put shortly:
as §3

Test [17] has as its system T47D. Kind of test: Effect on cell cycle pathway in human T47D cells assessed as fold enrichment in cell cycle checkpoint genes incubated for 24 hrs relative to control. The format is functional. Put shortly:
as §3

The subject of test [18] is T47D. Kind of test: Effect on cell cycle pathway in human T47D cells assessed as fold enrichment in S Phase genes incubated for 24 hrs relative to control. It is filed as functional. The essentials: as §3
Test [19] concerns T47D. Kind of test: Effect on TNFR1 pathway in human T47D cells assessed as fold enrichment in TNFR1-induced proapoptotic signaling incubated for 24 hrs relative to control. It is filed as functional. The essentials:
as §3

The test system of test [20] is T47D. Kind of test: Effect on TNFR1 pathway in human T47D cells assessed as fold enrichment in AP1 family of transcription factors incubated for 24 hrs relative to control. The format is functional. Put shortly: as §3
In test [21] the test system is T47D. Kind of test: Effect on TNFR1 pathway in human T47D cells assessed as fold enrichment in MAPK targets/nuclear events mediated by MAP kinases incubated for 24 hrs relative to control. The format is functional. The essentials: as §3
In test [22] the test system is T47D. As to the kind of experiment: Effect on TNFR1 pathway in human T47D cells assessed as fold enrichment in RAF-independent MAPK1/3 activation genes incubated for 24 hrs relative to control. The format is functional. The essentials:
as §3

Test [23] relates to T47D. Kind of test: Effect on TNFR1 pathway in human T47D cells assessed as fold enrichment in MAP kinase activation genes incubated for 24 hrs relative to control. The format is functional. The essentials: as §3

Take `CNCCCC1c2ccccc2C=Cc2ccccc21` [PROTRIPTYLINE]: the outcome in the test with T47D [1] and with T47D [2] was Active. Moreover, the outcome in the test on HCC1954 [3], in the test with HCC1954 [4], with T47D [9] and with HCC1954 [10] was inactive. Further, the negative-log EC50 (pEC50) (as a rule, the EC50 on a negative log10 scale, so that one unit is a factor of ten) was 5.11 in the test on T47D [5], < 5.00 with T47D [6], < 5.00 with HCC1954 [7] and < 5.00 with HCC1954 [8].
For `CN(C)CCCN1c2ccccc2Sc2ccc(C(F)(F)F)cc21` [TRIFLUPROMAZINE], the result in the test on T47D [1], with T47D [2], with T47D [11], with T47D [12] and in the test on T47D [13] was Active. Also, the result in the test with HCC1954 [3], in the test with HCC1954 [4], in the test with T47D [9] and with HCC1954 [10] was inactive. The negative logarithm of the EC50 (pEC50) in the test with T47D [5] was 5.27; with T47D [6], 5.07; in the test with HCC1954 [7], < 5.00; in the test on HCC1954 [8], < 5.00. Moreover, the “fold change (FC)” value is on record as 7.33 in the test with T47D [14]; 7.55 with T47D [15]; 11.45 in the test with T47D [16]; 11.45 in the test on T47D [17]; 10.15 with T47D [18]; 17.4 with T47D [19]. For the same compound, the “fold change (FC)” value is reported as 14.91 in the test with T47D [20], 1.015 in the test with T47D [21], 6.96 in the test with T47D [22] and 6.02 with T47D [23].
